Measurements from ChEMBL document CHEMBL5150070, “Tricyclic SpiroLactams Kill Mycobacteria In Vitro and In Vivo by Inhibiting Type II NADH Dehydrogenases” (J Med Chem, 2022).
pIC50: −log10 of the molar value. Values after ≈ are worked out from the molar mass of the structure shown. Active and inactive are the calls of the source. The calls are words filed in the database; no cut-off is given here.

Tests used:
[1] = tested on: Mycobacterium tuberculosis; assay: Antimycobacterial activity against Mycobacterium tuberculosis H37Rv assessed as reduction in bacterial cell growth by measuring resazurin reduction incubated for 6 days by fluorescence microplate based assay; format: functional; details: time 6 day
[2] = target: Type II NADH:quinone oxidoreductase Ndh (Mycobacterium tuberculosis, UniProt P95160); assay: Inhibition of Mycobacterium tuberculosis recombinant type II NADH dehydrogenase ndh expressed in Escherichia coli assessed as rate of NADH oxidation in the presence of an electron acceptor menadione
Sequence of Type II NADH:quinone oxidoreductase Ndh (P95160 whole entry): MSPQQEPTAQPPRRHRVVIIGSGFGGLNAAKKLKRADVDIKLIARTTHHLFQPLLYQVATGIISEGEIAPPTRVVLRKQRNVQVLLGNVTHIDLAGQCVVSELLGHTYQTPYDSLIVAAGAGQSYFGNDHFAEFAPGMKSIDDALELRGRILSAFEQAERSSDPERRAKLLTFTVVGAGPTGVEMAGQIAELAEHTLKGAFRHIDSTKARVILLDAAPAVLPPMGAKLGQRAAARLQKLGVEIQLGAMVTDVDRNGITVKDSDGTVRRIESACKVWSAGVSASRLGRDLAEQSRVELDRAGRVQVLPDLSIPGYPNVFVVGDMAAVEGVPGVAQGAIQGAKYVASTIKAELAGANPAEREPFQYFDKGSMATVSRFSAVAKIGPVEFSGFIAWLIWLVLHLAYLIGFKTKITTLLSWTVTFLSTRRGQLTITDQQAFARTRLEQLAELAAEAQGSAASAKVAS
In short: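 Purified N-terminal MBP-tagged Mtb Ndh (Rv1854c) expressed in E. coli, 70 nM, with 500 µM NADH in 50 mM HEPES pH 7.1 (K₂HPO₄). Compound pre-incubated 15 min at 25°C, reaction started with 100 µM menadione. NADH oxidation followed at 340 nm every 60 s. Rate taken from linear slope; IC50 is the mean ± SD of at least 3 independent experiments.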

[3] = target: T1, Type II NADH:quinone oxidoreductase NdhA (Mycobacterium tuberculosis, UniProt P95200); assay: Inhibition of Mycobacterium smegmatis MC2 155 recombinant ndhA assessed as rate of NADH oxidation in the presence of an electron acceptor menadione; parameters: species or system Mycolicibacterium smegmatis
T1 sequence (P95200 whole entry): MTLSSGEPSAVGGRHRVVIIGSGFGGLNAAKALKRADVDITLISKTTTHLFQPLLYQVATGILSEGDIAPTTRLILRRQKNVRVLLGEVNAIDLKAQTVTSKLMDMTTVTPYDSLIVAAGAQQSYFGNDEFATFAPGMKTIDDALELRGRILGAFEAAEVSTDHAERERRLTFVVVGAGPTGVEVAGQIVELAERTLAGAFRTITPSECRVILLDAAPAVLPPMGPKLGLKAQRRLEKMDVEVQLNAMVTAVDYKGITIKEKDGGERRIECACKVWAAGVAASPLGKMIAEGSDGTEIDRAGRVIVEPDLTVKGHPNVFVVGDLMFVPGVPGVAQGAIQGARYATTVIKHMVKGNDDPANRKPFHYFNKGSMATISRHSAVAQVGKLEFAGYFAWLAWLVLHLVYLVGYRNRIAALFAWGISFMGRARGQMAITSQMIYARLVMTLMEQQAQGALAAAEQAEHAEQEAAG

[4] = tested on: Mycobacterium tuberculosis; assay: Antimycobacterial activity against Mycobacterium tuberculosis H37Rv infected in human A-THP1 macrophages assessed as viability of infected macrophages incubated for 96 hrs by fluorescence microplate assay; format: functional, organism-based
In short: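 THP-1 cells differentiated with 50 ng/mL PMA for 72 h, infected with log-phase H37Rv (MOI 10, 2 h), and extracellular bacteria killed with 50 µg/mL amikacin for 1 h. Cells detached and seeded at 5×10⁵/mL in RPMI-10% FBS with PMA onto pre-dispensed compound, 96 h at 37°C, 5% CO₂. Macrophage viability by 0.05% resazurin fluorescence.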

[5] = Octanol/PBS partition coefficient, logD of compound at pH 7.4 measured after 2 hrs by shake flask method; format: physicochemical; details: octanol/water, pH 7.4, 2 h
In short: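 A 10 mM DMSO stock was diluted 50-fold into 1:1 octanol:PBS pH 7.4 and shaken gently for 2 h at room temperature. Each phase was diluted 50-fold in MeOH and quantified by LC-MS/MS. LogD = log of the octanol/PBS concentration ratio from mass signals. Run in triplicate.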

[6] = tested on: Mycobacterium tuberculosis; assay: Antibiotic activity against Mycobacterium tuberculosis H37Rv assessed as reduction in bacterial cell growth by measuring resazurin reduction incubated for 6 days by fluorescence microplate based assay; format: functional; details: 144 h, time 6 day
Mycobacterium marinum [7] = assay: Antibiotic activity against Mycobacterium marinum M strain assessed as reduction in bacterial cell growth by measuring resazurin reduction incubated for 6 days by fluorescence microplate based assay; format: functional; details: 144 h, time 6 day
Mycobacterium avium = assay: Antibiotic activity against Mycobacterium avium TMC 724, ATCC-25291 assessed as reduction in bacterial cell growth by measuring resazurin reduction incubated for 6 days by fluorescence microplate based assay; format: functional; details: TMC 724, ATCC-25291, 144 h, time 6 day
[8] = tested on: Mycolicibacterium smegmatis; assay: Antibiotic activity against Mycobacterium smegmatis mc2155 assessed as reduction in bacterial cell growth by measuring resazurin reduction incubated for 6 days by fluorescence microplate based assay; format: functional; details: mc2155, 144 h, time 6 day
[9] = tested on: Mycobacteroides abscessus; assay: Antibiotic activity against Mycobacterium abscessus CIP104536, Smooth variant assessed as reduction in bacterial cell growth by measuring resazurin reduction incubated for 6 days by fluorescence microplate based assay; format: functional; details: 144 h, time 6 day
[10] = tested on: Mycobacteroides abscessus; assay: Antibiotic activity against Mycobacterium abscessus CIP104536, Rough variant assessed as reduction in bacterial cell growth by measuring resazurin reduction incubated for 6 days by fluorescence microplate based assay; format: functional; details: 144 h, time 6 day
Bacillus subtilis = assay: Antibiotic activity against Bacillus subtilis ATCC6633 assessed as reduction in bacterial cell growth by measuring resazurin reduction incubated for 6 days by fluorescence microplate based assay; format: functional; details: ATCC6633, 144 h, time 6 day
Staphylococcus aureus = assay: Antibiotic activity against Staphylococcus aureus SH1000 assessed as reduction in bacterial cell growth by measuring resazurin reduction incubated for 6 days by fluorescence microplate based assay; format: functional; details: SH1000, 144 h, time 6 day
In short: (§1)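 E. coli BW25113, E. coli ΔtolC and S. aureus SH1000 were cultured and tested in cation-adjusted Mueller Hinton II broth. Viability was read by adding resazurin and measuring resorufin fluorescence at Ex 530 nm / Em 590 nm.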

Escherichia coli [11] = assay: Antibiotic activity against Escherichia coli BW25113 assessed as reduction in bacterial cell growth by measuring resazurin reduction incubated for 6 days by fluorescence microplate based assay; format: functional; details: BW25113, 144 h, time 6 day; in short: as §1
Escherichia coli [12] = assay: Antibiotic activity against Escherichia coli deltatolC BW25113 deltatolC assessed as reduction in bacterial cell growth by measuring resazurin reduction incubated for 6 days by fluorescence microplate based assay; format: functional; details: 144 h, time 6 day; in short: as §1
Pseudomonas aeruginosa = assay: Antibiotic activity against Pseudomonas aeruginosa POA1 assessed as reduction in bacterial cell growth by measuring resazurin reduction incubated for 6 days by fluorescence microplate based assay; format: functional; details: POA1, 144 h, time 6 day
Klebsiella pneumoniae = assay: Antibiotic activity against Klebsiella pneumoniae LMG 2095 assessed as reduction in bacterial cell growth by measuring resazurin reduction incubated for 6 days by fluorescence microplate based assay; format: functional; details: LMG 2095, 144 h, time 6 day
Acinetobacter baumannii = assay: Antibiotic activity against Acinetobacter baumannii LMG-17978 assessed as reduction in bacterial cell growth by measuring resazurin reduction incubated for 6 days by fluorescence microplate based assay; format: functional; details: LMG-17978, 144 h, time 6 day
[13] = tested on: Mycobacterium tuberculosis; assay: Bactericidal activity against replicating Mycobacterium tuberculosis H37Rv assessed as reduction in colony forming unit measured at 2 to 4 times of MIC after 1 to 2 weeks; format: functional; details: time 1-2 weeks
In short: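 Mid-log H37Rv in 7H9-GTy-OADC diluted to OD600 0.02 (~1×10⁶ cfu/mL) and exposed to compound in 96-well replica plates for 1 or 2 weeks. For the 3 lowest concentrations without visible growth, serial 10-fold dilutions plated on 7H11-OADC and cfu counted over 6 weeks at 37°C. Four independent experiments; log10 cfu/mL ± SD.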

[14] = tested on: Mycobacterium tuberculosis; assay: Bactericidal activity against Non-replicating Mycobacterium tuberculosis ss18b-lux model assessed as decrease in luminescence at 10 to 10000 nM; format: functional, organism-based; details: dose 10-10000 nM, TDE = time-dependent effect
In short: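 Non-replicating streptomycin-starved 18b-lux (14-day starvation) diluted to OD600 0.15 in white 96-well plates with compound and incubated at 37°C. Luminescence read on days 1, 2, 5 and 7 and expressed relative to no-antibiotic controls (n ≥ 3).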

[15] = tested on: Mycobacterium tuberculosis; assay: Bactericidal activity against Non-replicating Mycobacterium tuberculosis ss18b-lux assessed as bacterial killing by measuring CFU after 1 week; format: functional, organism-based; details: time 1.0 weeks, DDE = dose-dependent effect
In short: (§2)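 Streptomycin-dependent 18b-lux starved of streptomycin for 14 days (OD600 reset to 0.2 on days 7 and 13) to become non-replicating. Diluted to OD600 0.15 on dispensed compound and held at 37°C. On day 7, active wells plated on 7H11-OADC with 50 µg/mL streptomycin and incubated up to 8 weeks for cfu.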

[16] = tested on: Mycobacterium tuberculosis; assay: Bactericidal activity against Non-replicating Mycobacterium tuberculosis ss18b-lux assessed as decrease in colony forming unit measured at 4.8 uM after 1 weeks; format: functional; in short: as §2
[17] = tested on: Mycobacterium tuberculosis; assay: Inhibition of Ndh2 in Mycobacterium tuberculosis assessed as increase in NADH/NAD+ ratio at 600 nM measured after 24 hrs
In short: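 Mid-log H37Rv diluted to OD600 0.3 and exposed to compound at 37°C for 2 and 24 h. Pellets extracted in 0.2 M HCl (NAD⁺) or 0.2 M NaOH (NADH), bead-milled, heated 55°C 10 min, neutralised. NAD/NADH-Glo luminescence read against an NADH standard curve, corrected for OD600. Three independent experiments, duplicate technical replicates.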

[18] = tested on: Mycobacterium tuberculosis; assay: Inhibition of Ndh2 in Mycobacterium tuberculosis assessed as decrease in ATP concentration measured after 24 hrs; details: DDE = dose-dependent effect
In short: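 Log-phase H37Rv diluted to OD600 0.01 in complete 7H9 and exposed in 96-well plates to compound added from a 100× DMSO stock, at 37°C. ATP measured with BacTiter-Glo luminescence after 4 and 24 h; three independent experiments.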

[19] = Metabolic stability in mouse liver microsomes; format: ADME, Microsome
Mycobacterium marinum [20] = assay: in vivo antimycobacterial efficacy in Mycobacterium marinum infected zebrafish larvae assessed as reduction in bacterial burden at 0.25 to 2 micog/ml measured after 2 to 4 days off post infection; format: functional, organism-based; details: time 2-4 day
[21] = Toxicity in noninfected zebrafish larvae assessed as larval development; parameters: species or system Danio rerio; details: in vivo
[22] = Toxicity in noninfected zebrafish larvae assessed as toxic effect; parameters: species or system Danio rerio; details: in vivo
Mycobacterium marinum [23] = assay: In vivo antimycobacterial efficacy in Mycobacterium marinum expressing Wasabi infected zebrafish larvae assessed as prolongation of survival treated for 4 days after 1 day post infection; format: functional, organism-based; details: dose 0.3-1.2 µM, time 4.0 day, DDE = dose-dependent effect
In short: (§3)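 Golden mutant or Tg(mpeg1:mCherry) zebrafish embryos were dechorionated and anaesthetised in 0.016% tricaine. At 30 hpf, 2–3 nL containing about 200–250 cfu of Wasabi-expressing M. marinum M (pTEC15) was injected into the caudal vein. The inoculum was confirmed by plating on 7H10. Embryos were kept in E3 at 28.5 °C, 12 per well, to follow infection and survival.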

Mycobacterium marinum [24] = assay: In vivo antimycobacterial efficacy in Mycobacterium marinum expressing Wasabi infected zebrafish larvae assessed as prolongation of survival time at 4.8 uM treated for 4 days after 1 day post infection; format: functional; details: time 4 day
Mycobacterium marinum [25] = assay: In vivo antimycobacterial efficacy in Mycobacterium marinum expressing Wasabi infected zebrafish larvae assessed as prolongation of survival at 9.6 uM treated for 4 days after 1 day post infection; format: functional, organism-based; details: time 4.0 day; in short: as §3
Mycobacterium marinum [26] = assay: In vivo antimycobacterial efficacy in Mycobacterium marinum expressing Wasabi infected zebrafish larvae assessed as prevention of bacterial infection foci at 0.25 to 2 ug/ml treated for 2 to 4 days after 1 day post infection; format: functional, organism-based; details: dose 0.25-2 µg/ml, time 2-4 day; in short: as §3
Mycobacterium marinum [27] = assay: In vivo antimycobacterial efficacy in Mycobacterium marinum expressing Wasabi infected zebrafish larvae assessed as prevention of bacterial load using fluorescence pixel count determination at 0.5 ug/ml treated for 2 to 4 days after 1 day post infection; format: functional, organism-based; details: dose 0.5 µg/ml, time 2-4 day; in short: as §3

CC[C@H]1CO[C@]23CCN(Cc4ccccc4)C[C@H]2CCC(=O)N13
MIC98 [1]: 18.8 µM (≈ 5.91 µg/mL)

COc1ccc(CN2CC[C@]34OC[C@H](C(C)C)N3C(=O)CC[C@@H]4C2)cc1
MIC98 [1]: 4.7 µM (≈ 1.68 µg/mL)
pIC50 [2]: 6.70
pIC50 [3]: 5.63

NNC(=O)c1ccncc1 [ISONIAZID]
pIC50 [4]: 6.69

O=C1CC[C@@H]2CN(Cc3ccccc3)CC[C@@]23OC[C@H](C2CC2)N13
MIC98 [1]: 37.5 µM (≈ 12.2 µg/mL)

CC(C)[C@H]1CO[C@]23CCN(Cc4ccc(OC(F)(F)F)cc4)C[C@H]2CCC(=O)N13
MIC98 [1]: 0.13 µM (≈ 0.0536 µg/mL)
pIC50 [4]: 6.44
logD [5]: 3.9
MIC [6]: 0.13 µM (≈ 0.0536 µg/mL)
MIC (Mycobacterium marinum [7]): 0.16 µM (≈ 0.066 µg/mL)
MIC (Mycobacterium avium): 0.38 µM (≈ 0.157 µg/mL)
MIC [8]: 1.3 µM (≈ 0.536 µg/mL)
MIC [9]: 8.1 µM (≈ 3.34 µg/mL)
MIC [10]: 8.1 µM (≈ 3.34 µg/mL)
MIC (Bacillus subtilis): > 100 µM
MIC (Staphylococcus aureus): > 100 µM
MIC (Escherichia coli [11]): > 100 µM
MIC (Escherichia coli [12]): 100 µM (≈ 41.2 µg/mL)
MIC (Pseudomonas aeruginosa): > 100 µM
MIC (Klebsiella pneumoniae): > 100 µM
MIC (Acinetobacter baumannii): > 100 µM
Activity [13]: 0.8 log10CFU
Activity [14]: Tde
Activity [15]: Dde
Activity [16]: 1 log10CFU
inhibition [17]: Active
inhibition [18]: Dde
Drug metabolism [19]: Metabolite_Detected
Activity (Mycobacterium marinum [20]): Active
Activity [21]: Non-Toxic
Activity [22]: Non-Toxic
Activity (Mycobacterium marinum [23]): Dde
Time (Mycobacterium marinum [24]): 3 days
Activity (Mycobacterium marinum [25]): Active
Activity (Mycobacterium marinum [26]): Active
Activity (Mycobacterium marinum [27]): Active

CC(C)(C)[C@H]1CO[C@]23CCN(Cc4ccccc4)C[C@H]2CCC(=O)N13
MIC98 [1]: 25 µM (≈ 8.56 µg/mL)
